# ChEMBL document CHEMBL5316351, “Development of a Covalent Inhibitor of c-Jun N-Terminal Protein Kinase (JNK) 2/3 with Selectivity over JNK1” (J Med Chem, 2023)
# Calls of active or inactive are those of the source. The calls are words filed in the database; no cut-off is given here.
# What was measured:
# [1] = molecular target: Epithelial discoidin domain-containing receptor 1 (Homo sapiens) (UniProt Q08345); test: Inhibition of DDR1 (unknown origin)
# [2] = molecular target: T1, Mitogen-activated protein kinase 8 (Homo sapiens, UniProt P45983); test: Inhibition of His-tagged human recombinant JNK1 expressed in insect cells incubated for 1 hr in presence of ATP by Z'-Lyte assay; set-up: species or system Insect cell
# [3] = molecular target: CDK7/Cyclin H/MNAT1 (Homo sapiens) (UniProt P51946+P50613+P51948); test: Inhibition of CDK7/Cyclin H/MAT1 (unknown origin); type: protein-complex assay
# [4] = molecular target: T2, Mitogen-activated protein kinase 9 (Homo sapiens, UniProt P45984); test: Inhibition of His-tagged human recombinant JNK2 expressed in baculovirus expression system incubated for 1 hr in presence of ATP by Z'-Lyte assay
# Target sequence in this assay (P45984 whole entry): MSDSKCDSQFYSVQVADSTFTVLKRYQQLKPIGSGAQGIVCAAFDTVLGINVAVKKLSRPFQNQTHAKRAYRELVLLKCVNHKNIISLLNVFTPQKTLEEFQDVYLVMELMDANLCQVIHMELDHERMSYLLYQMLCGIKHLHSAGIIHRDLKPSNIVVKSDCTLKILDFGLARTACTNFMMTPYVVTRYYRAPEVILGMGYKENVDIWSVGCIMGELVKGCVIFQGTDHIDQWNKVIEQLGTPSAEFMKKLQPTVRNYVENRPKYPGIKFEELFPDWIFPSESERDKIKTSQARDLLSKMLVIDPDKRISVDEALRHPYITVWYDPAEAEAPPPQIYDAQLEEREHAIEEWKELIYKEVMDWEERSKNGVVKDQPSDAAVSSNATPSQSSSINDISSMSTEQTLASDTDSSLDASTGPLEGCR
# Homo sapiens [5] = organism: Homo sapiens; test: Inhibition of CK1 (unknown origin)
# [6] = molecular target: T3, Aurora kinase A (Homo sapiens) (UniProt O14965); test: Inhibition of Aurora A kinase (unknown origin)
# T3 sequence (whole entry): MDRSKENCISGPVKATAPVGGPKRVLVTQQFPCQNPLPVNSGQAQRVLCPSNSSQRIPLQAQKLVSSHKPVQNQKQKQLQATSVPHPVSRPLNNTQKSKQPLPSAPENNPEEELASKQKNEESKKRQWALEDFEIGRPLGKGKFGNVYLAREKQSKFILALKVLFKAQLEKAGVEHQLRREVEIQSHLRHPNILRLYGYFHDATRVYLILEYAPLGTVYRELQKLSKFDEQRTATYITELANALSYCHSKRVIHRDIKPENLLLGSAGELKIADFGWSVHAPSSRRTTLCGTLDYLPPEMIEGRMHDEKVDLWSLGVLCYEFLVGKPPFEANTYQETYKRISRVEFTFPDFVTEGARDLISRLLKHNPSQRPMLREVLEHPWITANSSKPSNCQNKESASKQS
# [7] = molecular target: Epidermal growth factor receptor (Homo sapiens) (UniProt P00533); test: Inhibition of EGFR (unknown origin)
# [8] = molecular target: Aurora kinase B (Homo sapiens) (UniProt Q96GD4); test: Inhibition of Aurora B kinase (unknown origin)
# Homo sapiens [9] = organism: Homo sapiens; test: Selectivity ratio of IC50 for His-tagged human recombinant JNK1 expressed in insect cells to His-tagged human recombinant JNK2 expressed in baculovirus expression system
# Procedure, shortened: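 Z′-Lyte kinase assays of JNK1 and JNK2 with 100 μM ATP and 1 h compound incubation. Fixed time point IC50 was determined in duplicate. The selectivity ratio is JNK1 IC50 over JNK2 IC50.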
# MM1.S [10] = test: Antiproliferative activity against human MM1.S cells assessed as inhibition of cell growth rate measured after 72 hrs by CellTiter-Glo luminescent assay; type: functional
# [11] = molecular target: T2, Mitogen-activated protein kinase 9; test: Inhibition of Nano-Luc fused JNK2 (unknown origin) expressed in HEK293T cells pretreated for 3 hrs followed by K5-tarcer addition and measured after 1 hr by NanoBRET assay; type: cell-based
# Target sequence in this assay (P45984 whole entry): as the sequence (P45984 whole entry) above
# [12] = molecular target: T4, Mitogen-activated protein kinase 14 (Homo sapiens, UniProt Q16539); test: Inhibition of GST-tagged human recombinant p38alpha expressed in Escherichia coli by Z'-LYTE assay
# [13] = molecular target: T4, Mitogen-activated protein kinase 14; test: Inhibition of Nano-Luc fused p38alpha (unknown origin) expressed in HEK293T cells pretreated for 3 hrs followed by K5-tarcer addition and measured after 1 hr by NanoBRET assay; type: cell-based; details: time 4.0 hrs
# [14] = Antiproliferative activity against human HAP1 cells assessed as inhibition of cell growth incubated for 3 days by CellTiter-Glo luminescent assay; type: functional, cell-based; details: HAP1, 72 h
# HAP1 = test: Antiproliferative activity against human HAP1 cells assessed as inhibition of cell growth incubated for 3 days in presence of VX745 by CellTiter-Glo luminescent assay; type: functional, cell-based; details: time 3.0 day
# [15] = molecular target: T5, 1-phosphatidylinositol 3-phosphate 5-kinase (Homo sapiens, UniProt Q9Y2I7); test: Inhibition of PIKFYVE in human MDA-MB-231 cells assessed as vacuole formation at 4 uM measured after 3 days by bright field microscopy; type: cell-based; details: time 3.0 day
# Procedure, shortened: (§1)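 MDA-MB-231 cells (DMEM, 10% FBS) seeded, next day treated with inhibitor or DMSO; after 3 days imaged by bright-field microscopy at 20× for vacuoles.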
# [16] = molecular target: T5, 1-phosphatidylinositol 3-phosphate 5-kinase; test: Inhibition of Nano-Luc fused PIKFYVE (unknown origin) expressed in HEK293T cells pretreated for 3 hrs followed by K8-tarcer addition and measured after 1 hr by NanoBRET assay; type: cell-based
# MM1.S [17] = test: Induction of apoptosis in human MM1.S cells assessed as increase in PARP cleavage at 0.5 to 2.5 uM incubated for 24 hrs by immunoblot analysis; type: functional, cell-based; details: dose 0.5-2.5 µM
# ANBL-6 [18] = test: Antiproliferative activity against Bortezomib-resistant human ANBL-6 cells assessed as inhibition of cell growth incubated for 72 hrs by CellTiter-Glo luminescent assay; type: functional, cell-based
# ANBL-6 [19] = test: Antiproliferative activity against wild type human ANBL-6 cells assessed as inhibition of cell growth incubated for 72 hrs by CellTiter-Glo luminescent assay; type: functional, cell-based
# MM1.S [20] = test: Induction of apoptosis in human MM1.S cells at 250 nM by AnnexinV/PI staining based flow cytometry; type: functional, cell-based
# MM1.S [21] = test: Induction of apoptosis in human MM1.S cells assessed as increase in caspase-3 cleavage at 0.5 to 2.5 uM incubated for 24 hrs by immunoblot analysis; type: functional, cell-based; details: dose 0.5-2.5 µM
# [22] = molecular target: T2, Mitogen-activated protein kinase 9; test: Binding affinity to wild type N-terminal GST-tagged human recombinant JNK2 (1 to 364 residues) expressed in Escherichia coli in presence of ATP measured every 0.5 mins for 120 mins by fluorescence based analysis
# Target sequence in this assay (P45984 whole entry, looked up): as the sequence (P45984 whole entry) above
# [23] = molecular target: T2, Mitogen-activated protein kinase 9; test: Covalent binding affinity to JNK2 in human MM1.S cells incubated for 6 hrs by biotin-JNK-IN-7 probe based pull-down competition based analysis; type: cell-based
# Procedure, shortened: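 MM.1S cells exposed to compound or DMSO 6 h; lysed in HEPES pH 7.4/NP-40 buffer; lysates incubated with 1 μM biotin-JNK-IN-7 overnight at 4 °C then 2 h room temperature; streptavidin pull-down 2–3 h at 4 °C; bound JNK1/JNK2 detected by western blot.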
# Target sequence in this assay (P45984 whole entry, looked up): as the sequence (P45984 whole entry) above
# [24] = molecular target: T2, Mitogen-activated protein kinase 9; test: Covalent binding affinity to JNK2 (unknown origin) assessed as Cys116 labelling at protein:compound concentration ratio of 1:5 incubated for 1 hr by capillary electrophoresis MS/MS analysis
# Procedure, shortened: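 Purified JNK2 (5 μg) incubated 1 h at room temperature with 5-fold molar excess compound; intact mass by LC/MS, then trypsin digest and capillary electrophoresis-MS/MS database search for modified residue.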
# Target sequence in this assay (P45984 whole entry, looked up): as the sequence (P45984 whole entry) above
# [25] = molecular target: T4, Mitogen-activated protein kinase 14; test: Inhibition of p38alpha in human SUM159 cells at 1 uM by KiNativ Profiling analysis; type: cell-based; details: SUM159PT
# Procedure, shortened: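 SUM159 cells treated with 1 μM compound, then washed with PBS and frozen. Lysates were chased with a nonspecific ATP or ADP-biotin probe that labels the conserved catalytic lysine.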
# [26] = molecular target: T5, 1-phosphatidylinositol 3-phosphate 5-kinase; test: Inhibition of PIKFYVE in human MDA-MB-231 cells assessed as vacuole formation at 1 uM measured after 3 days by bright field microscopy; type: cell-based; details: time 3.0 day; procedure, shortened: as §1
# Homo sapiens [27] = organism: Homo sapiens; test: Inhibition of CK1gamma (unknown origin) at 1 uM by KinomeScan analysis
# Procedure, shortened: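 KINOMEscan ScanMAX panel screened at 1 μM compound.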
# [28] = molecular target: T5, 1-phosphatidylinositol 3-phosphate 5-kinase; test: Binding affinity to wild type partial length human PIKFYVE (F1512 to C2098 residues) expressed in mammalian expression system by KdELECT kinase assay
# [29] = molecular target: Mitogen-activated protein kinase 10 (Homo sapiens) (UniProt P53779); test: Inhibition of human full length recombinant JNK3 at 1 uM by KinomeScan analysis
# Procedure, shortened: (§2)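 KINOMEscan (ScanMAX) binding panel of >400 kinases, compound tested at 1 μM; reported as percent inhibition/score.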
# SUM159PT = test: Inhibition of CK1gamma in human SUM159 cells at 1 uM by KiNativ Profiling analysis; type: cell-based
# Procedure, shortened: (§3)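 SUM159 cells treated with 1 μM compound, collected, PBS-washed and frozen; lysates probed with ATP/ADP-biotin acyl probe labelling catalytic lysine (KiNativ); protection from labelling measured.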
# [30] = molecular target: T5, 1-phosphatidylinositol 3-phosphate 5-kinase; test: Inhibition of wild type partial length human PIKFYVE (F1512 to C2098 residues) expressed in mammalian expression system at 1 uM by KinomeScan analysis; procedure, shortened: as §2
# [31] = molecular target: T2, Mitogen-activated protein kinase 9; test: Inhibition of JNK2 in human SUM159 cells at 1 uM by KiNativ Profiling analysis; type: cell-based; details: SUM159PT; procedure, shortened: as §3
# Target sequence in this assay (P45984 whole entry, looked up): as the sequence (P45984 whole entry) above
# [32] = molecular target: T4, Mitogen-activated protein kinase 14; test: Inhibition of wild type full length human p38 alpha (M1 to S360 residues) expressed in bacterial expression system at 1 uM by KinomeScan analysis; procedure, shortened: as §2
# [33] = molecular target: T5, 1-phosphatidylinositol 3-phosphate 5-kinase; test: Inhibition of PIKFYVE in human SUM159 cells at 1 uM by KiNativ Profiling analysis; type: cell-based; details: SUM159PT; procedure, shortened: as §3
# [34] = molecular target: T1, Mitogen-activated protein kinase 8; test: Inhibition of wild type full length human JNK1 expressed in mammalian expression system at 1 uM by KinomeScan analysis; procedure, shortened: as §2
# [35] = molecular target: T2, Mitogen-activated protein kinase 9; test: Inhibition of wild type full length human JNK2 (M1 to Q382 residues) expressed in mammalian expression system at 1 uM by KinomeScan analysis; procedure, shortened: as §2
# Target sequence in this assay (P45984 whole entry, looked up): as the sequence (P45984 whole entry) above
# T1 sequence (P45983 whole entry): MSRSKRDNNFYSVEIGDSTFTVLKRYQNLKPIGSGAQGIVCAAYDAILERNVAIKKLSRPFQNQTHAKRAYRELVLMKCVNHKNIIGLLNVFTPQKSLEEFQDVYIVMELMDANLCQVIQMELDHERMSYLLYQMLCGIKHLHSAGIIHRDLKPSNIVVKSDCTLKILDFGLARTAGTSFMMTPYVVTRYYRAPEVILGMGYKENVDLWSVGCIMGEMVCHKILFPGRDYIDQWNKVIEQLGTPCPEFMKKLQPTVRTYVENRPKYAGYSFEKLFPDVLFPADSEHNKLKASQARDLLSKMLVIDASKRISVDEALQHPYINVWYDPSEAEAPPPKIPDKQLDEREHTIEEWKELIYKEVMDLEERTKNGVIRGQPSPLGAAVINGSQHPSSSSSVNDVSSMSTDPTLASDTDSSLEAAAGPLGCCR
# T4 sequence (Q16539 whole entry, the tested form may be a part): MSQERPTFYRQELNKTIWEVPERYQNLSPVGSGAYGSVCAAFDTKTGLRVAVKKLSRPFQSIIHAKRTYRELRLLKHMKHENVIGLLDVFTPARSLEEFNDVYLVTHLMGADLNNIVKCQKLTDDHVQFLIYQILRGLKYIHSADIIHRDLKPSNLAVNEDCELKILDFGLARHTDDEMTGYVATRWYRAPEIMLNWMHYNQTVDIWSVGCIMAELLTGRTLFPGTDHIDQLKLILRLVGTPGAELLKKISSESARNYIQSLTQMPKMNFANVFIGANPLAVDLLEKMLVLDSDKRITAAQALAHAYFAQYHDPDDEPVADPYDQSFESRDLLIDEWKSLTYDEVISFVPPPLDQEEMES
# T5 sequence (Q9Y2I7 whole entry): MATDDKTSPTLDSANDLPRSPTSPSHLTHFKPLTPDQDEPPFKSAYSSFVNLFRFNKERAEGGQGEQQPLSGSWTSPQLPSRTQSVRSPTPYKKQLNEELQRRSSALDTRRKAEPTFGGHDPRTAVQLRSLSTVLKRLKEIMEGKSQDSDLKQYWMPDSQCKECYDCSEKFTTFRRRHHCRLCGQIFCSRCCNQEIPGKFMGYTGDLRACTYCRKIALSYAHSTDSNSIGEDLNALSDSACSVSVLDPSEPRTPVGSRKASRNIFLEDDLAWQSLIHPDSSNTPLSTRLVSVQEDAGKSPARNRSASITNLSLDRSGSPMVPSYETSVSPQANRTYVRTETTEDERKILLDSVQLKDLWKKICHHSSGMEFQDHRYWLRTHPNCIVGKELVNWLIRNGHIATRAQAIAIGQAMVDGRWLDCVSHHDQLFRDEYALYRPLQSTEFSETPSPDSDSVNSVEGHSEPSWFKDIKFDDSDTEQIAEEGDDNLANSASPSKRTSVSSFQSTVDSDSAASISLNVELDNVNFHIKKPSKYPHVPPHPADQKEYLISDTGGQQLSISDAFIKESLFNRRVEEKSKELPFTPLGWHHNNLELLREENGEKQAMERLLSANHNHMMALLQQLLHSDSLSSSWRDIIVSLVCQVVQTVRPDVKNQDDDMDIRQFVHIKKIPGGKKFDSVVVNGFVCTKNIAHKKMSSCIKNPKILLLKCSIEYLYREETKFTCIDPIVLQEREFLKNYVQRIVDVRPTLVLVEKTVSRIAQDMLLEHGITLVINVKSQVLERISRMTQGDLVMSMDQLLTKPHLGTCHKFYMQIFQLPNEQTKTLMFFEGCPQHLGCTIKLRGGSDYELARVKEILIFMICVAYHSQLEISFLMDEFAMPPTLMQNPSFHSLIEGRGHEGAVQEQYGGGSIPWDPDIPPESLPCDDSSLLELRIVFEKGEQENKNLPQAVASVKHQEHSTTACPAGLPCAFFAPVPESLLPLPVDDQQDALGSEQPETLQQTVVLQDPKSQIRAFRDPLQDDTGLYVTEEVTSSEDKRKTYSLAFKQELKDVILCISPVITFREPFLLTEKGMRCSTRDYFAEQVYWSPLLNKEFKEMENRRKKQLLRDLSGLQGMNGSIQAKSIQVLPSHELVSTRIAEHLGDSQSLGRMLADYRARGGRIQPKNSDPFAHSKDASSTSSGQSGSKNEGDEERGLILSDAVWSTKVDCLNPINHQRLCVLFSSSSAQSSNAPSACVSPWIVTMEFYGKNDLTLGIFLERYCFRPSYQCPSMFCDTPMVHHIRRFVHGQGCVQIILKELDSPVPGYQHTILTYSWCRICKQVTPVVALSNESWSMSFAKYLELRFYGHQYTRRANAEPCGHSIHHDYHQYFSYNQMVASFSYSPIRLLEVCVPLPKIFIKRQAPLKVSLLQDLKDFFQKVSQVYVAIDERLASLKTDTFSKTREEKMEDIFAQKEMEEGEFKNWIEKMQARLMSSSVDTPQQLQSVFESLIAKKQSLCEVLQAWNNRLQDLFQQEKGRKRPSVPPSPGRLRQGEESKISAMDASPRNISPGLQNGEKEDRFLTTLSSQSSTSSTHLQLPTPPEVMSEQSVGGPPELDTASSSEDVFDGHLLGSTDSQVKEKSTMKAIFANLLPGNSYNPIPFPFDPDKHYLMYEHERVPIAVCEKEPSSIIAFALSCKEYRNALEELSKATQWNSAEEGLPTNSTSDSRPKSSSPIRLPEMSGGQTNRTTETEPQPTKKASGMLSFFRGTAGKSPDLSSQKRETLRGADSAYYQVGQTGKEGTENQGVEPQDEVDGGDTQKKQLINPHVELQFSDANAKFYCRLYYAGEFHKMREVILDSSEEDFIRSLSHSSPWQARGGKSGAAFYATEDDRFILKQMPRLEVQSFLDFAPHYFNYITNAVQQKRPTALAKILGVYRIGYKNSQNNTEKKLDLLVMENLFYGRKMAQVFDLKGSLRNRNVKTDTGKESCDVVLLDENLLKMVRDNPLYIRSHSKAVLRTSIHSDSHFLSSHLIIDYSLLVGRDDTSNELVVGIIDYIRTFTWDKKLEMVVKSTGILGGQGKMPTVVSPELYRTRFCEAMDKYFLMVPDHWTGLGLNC
# Chain of Epithelial discoidin domain-containing receptor 1 (Homo sapiens) (Q08345 whole entry, the tested form may be a part): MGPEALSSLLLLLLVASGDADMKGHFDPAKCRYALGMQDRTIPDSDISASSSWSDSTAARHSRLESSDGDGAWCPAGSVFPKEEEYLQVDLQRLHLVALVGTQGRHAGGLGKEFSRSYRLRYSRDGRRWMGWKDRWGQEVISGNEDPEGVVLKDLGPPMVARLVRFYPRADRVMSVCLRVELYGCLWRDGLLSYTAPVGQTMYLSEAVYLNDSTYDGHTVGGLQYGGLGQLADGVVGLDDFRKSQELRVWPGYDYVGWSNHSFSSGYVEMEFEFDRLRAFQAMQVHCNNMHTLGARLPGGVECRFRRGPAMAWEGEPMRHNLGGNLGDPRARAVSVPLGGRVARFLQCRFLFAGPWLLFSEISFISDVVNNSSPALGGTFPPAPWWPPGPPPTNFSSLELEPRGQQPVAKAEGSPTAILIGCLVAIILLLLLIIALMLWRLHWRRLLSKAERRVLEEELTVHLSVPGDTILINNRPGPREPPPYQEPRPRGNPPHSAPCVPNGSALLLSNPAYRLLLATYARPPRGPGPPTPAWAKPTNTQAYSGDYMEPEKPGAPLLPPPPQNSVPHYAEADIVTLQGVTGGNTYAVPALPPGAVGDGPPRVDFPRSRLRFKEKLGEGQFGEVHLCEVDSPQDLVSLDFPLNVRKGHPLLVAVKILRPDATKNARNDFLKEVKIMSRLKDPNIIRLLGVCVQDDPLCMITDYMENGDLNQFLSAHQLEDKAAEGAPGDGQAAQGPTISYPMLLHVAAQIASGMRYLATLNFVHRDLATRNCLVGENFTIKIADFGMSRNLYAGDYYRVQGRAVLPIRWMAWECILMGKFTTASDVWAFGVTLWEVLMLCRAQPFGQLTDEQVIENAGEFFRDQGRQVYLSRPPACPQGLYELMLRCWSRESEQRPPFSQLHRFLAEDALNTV
SMILES,IC50 [2] [nM],IC50 [4] [nM],Ratio IC50 (Homo sapiens [9]),also measured
CN(C)C/C=C/C(=O)Nc1ccc(C(=O)Nc2cccc(Nc3nccc(-c4c(-c5ccccc5)nn5ccccc45)n3)c2)cc1,724,8.3,,inhibition [1]: Active; inhibition [3]: Active; inhibition (Homo sapiens [5]): Active; inhibition [6]: Active; inhibition [7]: Active; inhibition [8]: Active
Cc1ccc2c(-c3ccnc(N[C@H]4CCN(C(=O)c5ccc(NC(=O)/C=C/CN(C)C)cc5)C4)n3)c(-c3ccccc3)nn2c1,18,1,18,
C[C@H]1CN(C(=O)c2ccc(NC(=O)CCCN(C)C)cc2)C[C@H]1Nc1nccc(-c2c(-c3ccccc3)nn3ccccc23)n1,,,,Activity (MM1.S [10]): inactive; IC50 [11]: 1700 nM; IC50 [12]: 15 nM; inhibition [13]: Active
O=c1ncn2nc(Sc3ccc(F)cc3F)ccc2c1-c1c(Cl)cccc1Cl [NEFLAMAPIMOD],,,,IC50 [14]: 10000 nM
CN(C)C/C=C/C(=O)Nc1ccc(C(=O)N2CC[C@H](Nc3nccc(-c4c(-c5cccc(Cl)c5)nn5ccccc45)n3)C2)cc1,74,4,19,
CN(C)C/C=C/C(=O)Nc1ccc(C(=O)NC2CCCC(Nc3nccc(-c4c(-c5ccccc5)nn5ccccc45)n3)C2)cc1 (stereo unspecified),475,44,11,
CN(C)C/C=C/C(=O)Nc1ccc(C(=O)N2CC[C@H](Nc3nccc(-c4c(-c5ccc(F)cc5)nn5ccccc45)n3)C2)cc1,67,4,17,
O[C@H]1CC[C@H](Nc2ncc3nc(Nc4c(F)cc(F)cc4F)n([C@H]4CCOC4)c3n2)CC1 [TANZISERTIB],,,,Activity (MM1.S [10]): inactive; IC50 [14]: > 30000 nM; Activity (HAP1): inactive
CN(C)CCCC(=O)Nc1ccc(C(=O)N2CC[C@H](Nc3nccc(-c4c(-c5ccccc5)nn5ccccc45)n3)C2)cc1,,,,inhibition [15]: inactive; IC50 [16]: > 3000 nM
CN(C)C/C=C/C(=O)Nc1ccc(C(=O)N2CC[C@H](Nc3ncc(Cl)c(-c4c(-c5ccccc5)nn5ccccc45)n3)C2)cc1,3050,483,6,
CN(C)C/C=C/C(=O)Nc1ccc(C(=O)N2CC[C@@H](Nc3nccc(-c4c(-c5ccccc5)nn5ccccc45)n3)C2)cc1,10,2,5,
CN(C)C/C=C/C(=O)Nc1ccc(C(=O)N2CCCC[C@@H](Nc3nccc(-c4c(-c5ccccc5)nn5ccccc45)n3)C2)cc1,387,17,23,
CN(C)C/C=C/C(=O)Nc1ccc(C(=O)N2CCC[C@H](Nc3nccc(-c4c(-c5ccccc5)nn5ccccc45)n3)C2)cc1,53,5,10,
CN(C)C/C=C/C(=O)Nc1ccc(C(=O)N2CCCC[C@H](Nc3nccc(-c4c(-c5ccccc5)nn5ccccc45)n3)C2)cc1,256,28,9,
Cc1cc(NC(=O)c2cccc(NC(=O)/C=C/CN(C)C)c2)ccc1Nc1nccc(-c2cccnc2)n1,,,,Activity (MM1.S [17]): inactive; Activity (ANBL-6 [18]): inactive; Activity (ANBL-6 [19]): inactive; Activity (MM1.S [20]): inactive; Activity (MM1.S [21]): inactive; Activity [22]: Active; Activity [23]: Active
CN(C)C/C=C/C(=O)Nc1ccc(C(=O)N2CC[C@H](Nc3nccc(-c4c(-c5ccccc5)nn5ccccc45)n3)C2)cc1,166,5,33,Activity [24]: 100%; inhibition [25]: Active; inhibition [26]: Active; inhibition (Homo sapiens [27]): Active; Kd [28]: 270 nM; inhibition [29]: Active; inhibition (SUM159PT): Active; inhibition [30]: Active; inhibition [31]: Active; inhibition [32]: Active; IC50 [16]: 292 nM; inhibition [33]: Active; inhibition [34]: Active; inhibition [35]: Active
CN(C)C/C=C/C(=O)Nc1ccc(C(=O)N2CC[C@H](Nc3nccc(-c4c(-c5ccc(Cl)cc5)nn5ccccc45)n3)C2)cc1,62,7,9,
CN(C)C/C=C/C(=O)Nc1ccc(C(=O)N2CCC[C@@H](Nc3nccc(-c4c(-c5ccccc5)nn5ccccc45)n3)C2)cc1,470,17,28,
Cc1cccn2nc(-c3ccccc3)c(-c3ccnc(N[C@H]4CCN(C(=O)c5ccc(NC(=O)/C=C/CN(C)C)cc5)C4)n3)c12,,,8,
